This is a sample that favours compounds with a hit; in the whole collection about 1.7% have one here.
GALR2 agonist – activates the human galanin receptor 2. activation, % (no concentration beside the values). O43603. GALR2-expressing cells, agonist activation read-out. hit rate 0.48% among 140,000; in the data active = activation above about 5%, passing the limit was not always enough;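 also: 0% = vehicle buffer wells and 100% = reference agonist at full effect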
Target sequence (O43603 whole entry, looked up): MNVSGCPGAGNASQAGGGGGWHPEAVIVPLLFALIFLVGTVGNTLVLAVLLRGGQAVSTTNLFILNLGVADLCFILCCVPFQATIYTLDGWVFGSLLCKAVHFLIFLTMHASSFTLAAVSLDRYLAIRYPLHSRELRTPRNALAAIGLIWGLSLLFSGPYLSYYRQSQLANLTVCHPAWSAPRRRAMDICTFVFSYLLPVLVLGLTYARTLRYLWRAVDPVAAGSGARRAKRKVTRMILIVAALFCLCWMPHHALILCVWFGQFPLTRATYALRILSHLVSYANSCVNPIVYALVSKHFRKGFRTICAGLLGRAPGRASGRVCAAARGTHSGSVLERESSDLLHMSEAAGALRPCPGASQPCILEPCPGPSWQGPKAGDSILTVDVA
GALR2 antag – GALR2 (human) receptor antagonism. AID 828. hit rate 0.39% among 140,000. GALR2-expressing cells, antagonist mode. inhibition, % at 4 µM. O43603; in the data active = inhibition above about 27%;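 also: cells stimulated with galanin 1-16 at roughly its EC80; 0% = agonist challenge control and 100% = basal control without agonist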
S1P2 antag – S1P2 (human) receptor antagonism | AID 736 | O95136 | inhibition, % at 5 µM | cell-based S1P2 antagonist assay, inhibition at 5 uM | hit rate 0.21% among 97,000; in the data active = inhibition above about 45%;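 also: CRE beta-lactamase reporter cells expressing human S1P2 stimulated with S1P; 0% = agonist at EC80 alone and 100% = agonist plus reference antagonist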
EphB4 ephrin blk – antagonists of human EphB4-ephrin-B2 interaction; P54760; EphB4 LBD / TNYL-RAW-Alexa532 peptide, fluorescence polarization; inhibition, % at 7 µM; hit rate 0.15% among 97,000; AID 720;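 active = inhibition above the screen-wide mean inhibition plus 3 SD, cut at about 15% in these data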;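 also: 0% = DMSO wells and 100% = excess unlabeled TNYL-RAW peptide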
HIV Rev-RRE inh – disrupts HIV-1 Rev binding to RRE RNA. hit rate 0.79% among 97,000. inhibition, % at 8 µM. P05866. Rev peptide-RRE RNA binding, FRET;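 active = inhibition above the screen-wide mean plus 3 SD, cut at about 35% in these data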;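 also: 0% = median DMSO wells and 100% = median Neomycin B control wells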
Target sequence (P05866 whole entry, looked up): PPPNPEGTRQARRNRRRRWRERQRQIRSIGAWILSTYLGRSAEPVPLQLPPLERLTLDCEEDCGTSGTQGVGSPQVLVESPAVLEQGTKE
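Material: labelled RRE RNA duplex and labelled Rev peptide / Buffer or medium: HEPES pH 7.5 salt buffer with EDTA / Compound dosing: single point, 8 µM final nominal compound concentration / Benchmarks: DMSO low control, neomycin B high control / Timing: 5 min preincubation and 15 min binding, 25 °C / Technique: FRET fluorescence readout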
S1P2 agonist – S1P2 (human) receptor agonism; AID 729; activation, % at 4.5 µM; S1P2-expressing cell line, agonist reporter read-out; O95136; hit rate 0.46% among 97,000; in the data active = activation above about 16%;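 also: 0% = vehicle low control and 100% = maximal reference agonist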
Numbers without * were called inactive; . = no result given; [ ] = dose if it differs, or a comment.

SMILES	GALR2 agonist	GALR2 antag	S1P2 antag	EphB4 ephrin blk	HIV Rev-RRE inh	S1P2 agonist
CCn1c(=S)sc2nc(C)sc21	-2.0	4.8	-10.7	-0.1	8.8	-4.8
COCC(COCCCNC(=O)Nc1ccc(Br)cc1)OC (stereo not drawn)	0.3	-13.2	-8.4	-6.5	-2.7	-3.4
COc1ccc(-c2nnc3c4ccccc4c(C)nn23)cc1S(=O)(=O)N1CCN(CCO)CC1	-1.5	4.4	-36.2	-3.6	5.3	17.3*
C=CCn1c(/N=C/c2ccc(N(C)C)cc2)nc2ccccc21	-2.5	1.8	15.9	5.1	49.5*	-8.4
N#C/C(=C\c1ccc(N2CCOCC2)o1)c1ccccc1	-3.5	26.8	30.0	-7.0	78.3*	-18.2
O=C(N/N=C\c1cc(Br)ccc1O)c1ccc(S(=O)(=O)N2CCCCC2)cc1	6.1*	21.7	.	.	.	.
Cc1ccc(NC(=O)C(C)c2ccc(-c3ccccc3)c(F)c2)c(C)c1 (stereo not drawn)	-2.4	-1.4	-25.7	-2.5	15.3	-0.2
NC(=O)c1ccc(C(F)(F)F)n(Cc2ccccc2Cl)c1=O	-0.1	-11.6	-16.3	-8.0	10.6	-4.4
CCN1CCc2nc(NC(=O)c3ccc4c(c3)OCCO4)sc2C1	-2.1	-6.6	10.7	0.4	36.4*	-6.4
Cc1ccc(-n2ncc3c(N4CCN(c5ccccc5)CC4)ncnc32)c(C)c1	-0.4	8.4	60.1*	1.2	0.5	-3.7
O=c1cc(Cl)[nH]c(=O)n1CCNc1ncc(C(F)(F)F)cc1Cl	-1.6	-2.3	-20.3	1.5	52.0*	-1.7
Cn1nc(SCC(=O)O)sc1=S	-1.9	-1.8	6.8	-2.5	140.4*[fluorescence artefact?]	-6.5
O=C(Oc1c(Br)cc([N+](=O)[O-])cc1Br)c1cccnc1	-2.5	-3.1	.	.	.	.
CCCCCCCCC[n+]1cccc2c3ccccc3ccc21	0.0	2.1	47.6*	0.9	18.6	-2.7
COC(=O)C1=C(C)OC(N)=C(C#N)C1c1ccccc1F (stereo not drawn)	-4.1	12.8	-1.6	-1.0	3.2	-4.3
O=C(Nn1cnnc1)c1ccc(F)c(S(=O)(=O)N2CCCCC2)c1	-2.6	-12.2	3.4	2.6	7.8	-11.0
COc1ccc(N=Nc2nc3ccc(Br)cc3n2C)cc1	-4.5	6.6	-9.2	-11.1	101.2*[fluorescence artefact?]	-5.0
COc1cc2c(cc1OC)C1=C(C#N)CN(CC(=O)O)CN1CC2	-1.4	-8.3	-28.0	4.2	16.0	22.9*
Cn1c(=N)c(S(=O)(=O)c2ccccc2)cc2c(=O)n3ccccc3nc21	2.6	-9.1	-57.0	4.2	5.3	21.5*
CCN(CC)c1ccc(C=N/C(C#N)=C(\N)C#N)cc1	-1.8	6.0	18.1	-1.6	53.1*	-3.4
Cc1ccc(S(=O)(=O)N2CCOCC2)cc1NC(=O)COC(=O)C1COc2ccccc2O1 (stereo not drawn)	0.7	2.5	.	.	.	.
O=c1[nH]c2cc(Br)cnc2nc1/C=C(\O)c1ccc(F)cc1	0.2	-0.3	3.6	2.4	59.9*	-1.9
O=C(Nc1ccc2nc(-c3ccco3)c(-c3ccco3)nc2c1)NC1CC1	-0.9	7.0	-28.0	-3.9	-57.1	-1.6
O=C(Nc1ccc2nc(-c3cccnc3)[nH]c2c1)C1CCCCC1	-0.7	12.3	-11.5	2.2	0.7	1.1
Cc1ccccc1NC(=O)Cn1c(NCC(C)O)nc2ccccc21 (stereo not drawn)	-0.8	6.3	.	.	.	.
SMILES	GALR2 agonist	GALR2 antag	S1P2 antag	EphB4 ephrin blk	HIV Rev-RRE inh	S1P2 agonist
CCN(CC)c1ccc(-n2c(C)cc(C=O)c2C)cc1	-3.4	-0.9	4.9	-2.4	-3.0	-1.1
Cc1ccc(NC(=O)N2CCC(C(=O)NCC(C)C)CC2)cc1	-2.3	3.6	10.5	-8.4	-0.4	-7.5
Cc1c(C(=O)COC(C)(C)C)[nH]c2ccccc12	-1.0	0.0	18.9	2.5	4.4	-4.5
Nc1nnnn1/N=C/C(Br)=C/c1ccccc1	-1.2	30.4*	46.7*	8.5	6.0	-8.0
COc1ccc(-c2ccc3c(N)c(C(=O)c4ccc(OC)c(OC)c4)sc3n2)cc1	-1.8	9.9	30.7	5.1	85.0*[fluorescence artefact?]	-4.2
CCCCSc1nnc(NC(=O)CCc2ccccc2)s1	-1.8	4.9	-41.2	2.2	2.9	-1.6
CCOc1ccccc1C1C(C(=O)OC)=C(N)OC2=C1C(=O)CCC2 (stereo not drawn)	0.0	-2.7	.	.	.	.
Cc1cccc2cc3c(N)c(C(=O)N4CCOCC4)sc3nc12	-1.2	15.0	-0.2	-2.8	50.0*	-1.5
CCOC(=O)C(Sc1nn(C)c(=S)s1)C(C)=O (stereo not drawn)	-0.5	-10.4	5.9	-6.9	3.9	-3.0
CC1(C)CC(=O)C2=C(C1)OC(N)=C(C#N)C2c1ccccc1 (stereo not drawn)	0.0	-0.8	13.6	1.3	5.6	0.0
CCCCNS(=O)(=O)c1ccc(S(=O)(=O)N2CCC3(CC2)OCCO3)cc1	-1.0	-6.2	.	.	.	.
COc1ccc(CNC(=O)CN(CCC(C)C)S(=O)(=O)c2ccc3c(c2)OCCO3)cc1	-1.9	-2.4	.	.	.	.
CCN(CC)c1ccc2cc(NC(=O)CCC(=O)O)c(=O)oc2c1	0.2	50.1*	.	.	.	.
Cc1ccc(Nc2nc3ccccc3nc2-n2nc(C)cc2C)cc1	2.3	-4.1	9.6	-2.1	25.0	20.1*
COc1ccc(C2C=C(c3ccccc3)Nc3nc(NC(C)=O)nn32)cc1 (stereo not drawn)	-2.2	24.6	12.7	-4.8	42.4*	-11.9
COc1ccc2ccccc2c1C(O)c1nccn1C (stereo not drawn)	-3.2	-4.5	3.5	8.4	134.7*[fluorescence artefact?]	-11.8
CCOc1cccc(OCCCCn2ccnc2)c1	-1.2	2.0	9.2	1.4	4.0	82.8*
Cc1cccc(S(=O)(=O)C(C#N)c2nc3ccccc3nc2N2CCCC2)c1 (stereo not drawn)	1.7	-3.3	2.4	-0.3	82.3*[fluorescence artefact?]	-1.5
COC(=O)c1ccc(NC(=O)COc2ccc(C3C(C#N)=C(N)Oc4c3ccc3ccccc43)cc2OC)cc1 (stereo not drawn)	-0.8	11.1	62.9*	-5.9	-6.7	-6.8
CCN(CC)c1ccc2cc(C=O)c(=O)oc2c1	2.4	0.4	-4.1	-0.1	140.0*[fluorescence artefact?]	6.8
COc1ccc2cc(S(=O)(=O)NCCCN3CCOCC3)ccc2c1	-2.0	4.6	-3.0	1.6	-0.3	56.8*
COc1cc(-c2nn3c(Cc4ccccc4)nnc3s2)cc(OC)c1OC	0.9	-31.1	-52.7	-1.2	5.5	20.8*
C=CCn1c(N)c(C(=O)Nc2cccc(C)c2)c2nc3ccccc3nc21	14.5*	-6.6	-49.7	3.8	16.5	51.8*
COc1ccc(OC)c(NC(=O)C(=O)NNC(=O)c2cccs2)c1	0.0	-8.8	.	.	.	.
COc1ccc(Cn2nnnc2C(c2cc3ccc(OC)cc3[nH]c2=O)N2CCC(C)CC2)cc1 (stereo not drawn)	0.9	0.8	-14.2	16.4*	28.7	-2.8
